Data published in ChEMBL document CHEMBL5357046, “Sirtuin 1-activating derivatives belonging to the anilinopyridine class displaying in vivo cardioprotective activities” (2024).
Calls of active or inactive are those of the source. The calls are words filed in the database; no cut-off is given here.

Legend:
[1] = biological target: T1, NAD-dependent protein deacetylase sirtuin-1 (Homo sapiens) (UniProt Q96EB6); test: Activation of human recombinant SIRT1 at 3 to 100 uM by fluorescence based spectrofluorometer analysis; settings: filed as activator, dose 3-100 µM
T1 sequence (whole entry): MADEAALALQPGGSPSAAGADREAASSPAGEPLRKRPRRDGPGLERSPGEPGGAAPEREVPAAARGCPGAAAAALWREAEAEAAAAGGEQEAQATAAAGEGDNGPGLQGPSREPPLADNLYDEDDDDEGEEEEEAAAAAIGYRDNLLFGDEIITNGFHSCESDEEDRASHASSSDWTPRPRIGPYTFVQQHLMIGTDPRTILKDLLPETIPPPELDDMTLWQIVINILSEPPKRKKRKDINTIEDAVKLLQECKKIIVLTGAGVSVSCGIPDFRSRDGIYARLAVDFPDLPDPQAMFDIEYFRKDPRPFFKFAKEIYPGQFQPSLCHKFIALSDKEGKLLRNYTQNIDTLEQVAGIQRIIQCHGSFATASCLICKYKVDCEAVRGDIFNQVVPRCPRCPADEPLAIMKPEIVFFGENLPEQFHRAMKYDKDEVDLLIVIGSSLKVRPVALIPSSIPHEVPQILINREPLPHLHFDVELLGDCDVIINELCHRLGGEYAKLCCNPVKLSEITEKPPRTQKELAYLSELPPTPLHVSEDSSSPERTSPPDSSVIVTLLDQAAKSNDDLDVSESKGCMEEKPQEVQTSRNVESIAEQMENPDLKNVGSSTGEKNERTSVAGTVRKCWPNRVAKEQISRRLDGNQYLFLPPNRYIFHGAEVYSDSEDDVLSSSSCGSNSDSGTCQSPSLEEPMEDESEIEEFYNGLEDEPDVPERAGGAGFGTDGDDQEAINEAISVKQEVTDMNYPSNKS

[2] = biological target: T1, NAD-dependent protein deacetylase sirtuin-1 (Homo sapiens); test: Activation of human recombinant SIRT1 by fluorescence based spectrofluorometer analysis; settings: filed as activator, dose 3-100 µM
[3] = tested on: Rattus norvegicus; test: Cardioprotective activity against acute myocardial infarction Wistar rat model assessed as reduction in percentage of ischemic area to total area of left ventricle at 0.1 mg/kg, ip by ECG analysis; format: functional; parameters: scale not given: the % may be the effect or the level left
Procedure, shortened: (§1)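 Adult male Wistar rats (350–450 g) dosed i.p. 2 h before surgery (vehicle DMSO 1 ml kg⁻¹), then anaesthetized with thiopental (70 mg kg⁻¹ i.p.). LAD occluded 30 min (ST elevation on ECG, cyanosis) then reperfused 120 min. Hearts washed on Langendorff, LV sliced and stained with TTC 1% at 37 °C for 20 min; infarct area/LV area by planimetry. n = 5 per group.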

[4] = tested on: Rattus norvegicus; test: Cardioprotective activity against acute myocardial infarction Wistar rat model assessed as reduction in percentage of ischemic area to total area of left ventricle at 10 mg/kg, ip by ECG analysis; format: functional; parameters: scale not given: the % may be the effect or the level left; procedure, shortened: as §1
[5] = biological target: T1, NAD-dependent protein deacetylase sirtuin-1 (Homo sapiens); test: Activation of human recombinant SIRT1 at 3 uM by fluorescence based spectrofluorometer analysis

SMILES: Oc1ccc(Nc2cccc(-c3ccc(O)cc3)n2)cc1
- Activity [1]: Active
- Activity [2]: Dose-Dependent Effect
- Activity [3]: 28%

SMILES: Oc1cccc(Nc2cccc(-c3cccc(O)c3)n2)c1
- Activity [1]: Active
- Activity [2]: Dose-Dependent Effect

SMILES: Oc1ccc(/C=C/c2cc(O)cc(O)c2)cc1 [RESVERATROL]
- Activity [4]: 30%

SMILES: Oc1ccc(-c2cccc(Nc3cccc(O)c3)n2)cc1
- Activity [1]: Active
- Activity [2]: Dose-Dependent Effect
- Activity [4]: 6%

SMILES: Oc1cccc(Nc2ccnc(-c3cccc(O)c3)c2)c1
- Activity [2]: Dose-Dependent Effect
- Activity [5]: inactive

SMILES: Oc1cccc(Nc2cc(-c3cccc(O)c3)ccn2)c1
- Activity [1]: Active

SMILES: Oc1ccc(Nc2cccc(-c3cccc(O)c3)n2)cc1
- Activity [1]: Active
- Activity [2]: Dose-Dependent Effect
